Reference: ChEMBL document CHEMBL4368858, “Search for a 5-CT alternative. In vitro and in vivo evaluation of novel pharmacological tools: 3-(1-alkyl-1H-imidazol-5-yl)-1H-indole-5-carboxamides, low-basicity 5-HT7 receptor agonists” (Medchemcomm, 2018)
Active and inactive are the calls of the source.

Tests used:
[1] = Drug metabolism in human liver microsomes measured after 120 mins in presence of NADPH generating system by UPLC analysis; assay type: ADME, Microsome; settings: for Drug metabolism: microsomes, 2 h
How it was run: (§1)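 Incubation with human, rat or mouse liver microsomes for 120 min at 37 °C with an NADPH regeneration system. Reaction mixtures analysed by UPLC for metabolites and % substrate metabolized.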

[2] = species on record: Homo sapiens; assay: Selectivity ratio of Ki for displacement of [3H]-8-OH-DPAT from recombinant human 5HT1A receptor expressed in HEK293 cell membranes to Ki for displacement of [3H]-5-CT from recombinant human 5HT7b receptor expressed in HEK293 cell membranes
[3] = biological target: CYP3A4 (Homo sapiens, UniProt P08684); assay: Inhibition of CYP3A4 (unknown origin) assessed as residual activity at 10 uM using beetle D-luciferin as substrate by CYP450-Glo assay relative to control; assay type: ADME; settings: CYP3A4 enzyme (unknown origin), probe beetle D-luciferin, read-out: Activity
Sequence of CYP3A4 (P08684 whole entry, canonical isoform): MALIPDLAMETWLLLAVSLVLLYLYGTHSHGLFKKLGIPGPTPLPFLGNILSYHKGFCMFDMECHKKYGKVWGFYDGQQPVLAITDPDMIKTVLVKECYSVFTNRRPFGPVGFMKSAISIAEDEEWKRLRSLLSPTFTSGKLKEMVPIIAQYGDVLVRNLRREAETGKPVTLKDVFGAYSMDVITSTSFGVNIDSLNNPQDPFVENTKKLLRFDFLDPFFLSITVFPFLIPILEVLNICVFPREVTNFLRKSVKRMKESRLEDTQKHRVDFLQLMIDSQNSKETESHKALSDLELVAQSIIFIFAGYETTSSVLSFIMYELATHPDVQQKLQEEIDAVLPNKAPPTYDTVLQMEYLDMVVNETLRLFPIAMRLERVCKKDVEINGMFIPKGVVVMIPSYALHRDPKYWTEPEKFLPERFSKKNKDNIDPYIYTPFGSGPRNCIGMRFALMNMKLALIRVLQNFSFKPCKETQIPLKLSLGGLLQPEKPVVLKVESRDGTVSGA
How it was run: (§2)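 Luminescent P450-Glo assays for CYP3A4, CYP2D6 and CYP2C9 run per the kit protocol. Triplicate wells, final concentrations 0.01–25 μM, same across all three isoforms. Activity given as % of control.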

[4] = biological target: CYP2C9 (Homo sapiens, UniProt P11712); assay: Inhibition of CYP2C9 (unknown origin) assessed as residual activity at 25 uM using beetle D-luciferin as substrate by CYP450-Glo assay relative to control; assay type: ADME; settings: CYP2C9 enzyme (unknown origin), probe beetle D-luciferin, read-out: Activity; how it was run: as §2
Sequence of CYP2C9 (P11712 whole entry): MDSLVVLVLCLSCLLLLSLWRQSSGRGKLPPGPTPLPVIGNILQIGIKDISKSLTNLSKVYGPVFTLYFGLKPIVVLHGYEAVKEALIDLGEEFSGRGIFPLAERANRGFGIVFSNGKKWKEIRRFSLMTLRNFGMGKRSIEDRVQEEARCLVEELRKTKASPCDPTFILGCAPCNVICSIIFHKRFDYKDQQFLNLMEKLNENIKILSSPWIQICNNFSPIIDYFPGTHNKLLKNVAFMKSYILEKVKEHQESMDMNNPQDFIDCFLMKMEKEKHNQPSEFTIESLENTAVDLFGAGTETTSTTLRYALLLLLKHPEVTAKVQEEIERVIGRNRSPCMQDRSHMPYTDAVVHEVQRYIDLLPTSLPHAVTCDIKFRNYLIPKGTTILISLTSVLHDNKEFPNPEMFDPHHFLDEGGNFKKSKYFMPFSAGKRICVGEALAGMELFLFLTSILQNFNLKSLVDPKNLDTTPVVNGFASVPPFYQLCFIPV

[5] = biological target: 5-hydroxytryptamine receptor 7 (Homo sapiens, UniProt P34969); assay: Displacement of [3H]-5-CT from recombinant human 5HT7b receptor expressed in HEK293 cells measured after 1 hr by microbeta counting method; assay type: cell-based
Sequence of 5-hydroxytryptamine receptor 7 (P34969 whole entry): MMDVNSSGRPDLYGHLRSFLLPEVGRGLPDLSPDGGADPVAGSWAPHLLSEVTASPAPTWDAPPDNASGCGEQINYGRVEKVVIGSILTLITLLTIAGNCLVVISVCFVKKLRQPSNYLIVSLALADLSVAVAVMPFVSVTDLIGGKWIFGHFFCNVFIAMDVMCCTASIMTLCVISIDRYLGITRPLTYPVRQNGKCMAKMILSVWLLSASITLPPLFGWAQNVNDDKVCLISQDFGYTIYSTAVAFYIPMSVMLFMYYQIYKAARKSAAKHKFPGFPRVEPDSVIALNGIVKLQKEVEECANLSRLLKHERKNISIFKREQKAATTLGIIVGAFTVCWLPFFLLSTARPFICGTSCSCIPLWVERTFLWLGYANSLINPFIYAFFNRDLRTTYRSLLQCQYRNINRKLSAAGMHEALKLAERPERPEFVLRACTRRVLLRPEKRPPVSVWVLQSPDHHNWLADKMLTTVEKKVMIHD
How it was run: (§3)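 Radioligand displacement on cloned human receptors stably expressed in HEK-293 cells, except 5-HT2A, which was expressed in CHO cells. Radioligands: [3H]-LSD for 5-HT6, [3H]-5-CT for 5-HT7, [3H]-ketanserin for 5-HT2A, [3H]-raclopride for D2.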

[6] = biological target: T1, 5-hydroxytryptamine receptor 1A (Homo sapiens, UniProt P08908); assay: Displacement of [3H]-8-OH-DPAT from recombinant human 5HT1A receptor expressed in HEK293 cells measured after 1 hr by microbeta counting method; assay type: cell-based
T1 sequence (P08908 whole entry): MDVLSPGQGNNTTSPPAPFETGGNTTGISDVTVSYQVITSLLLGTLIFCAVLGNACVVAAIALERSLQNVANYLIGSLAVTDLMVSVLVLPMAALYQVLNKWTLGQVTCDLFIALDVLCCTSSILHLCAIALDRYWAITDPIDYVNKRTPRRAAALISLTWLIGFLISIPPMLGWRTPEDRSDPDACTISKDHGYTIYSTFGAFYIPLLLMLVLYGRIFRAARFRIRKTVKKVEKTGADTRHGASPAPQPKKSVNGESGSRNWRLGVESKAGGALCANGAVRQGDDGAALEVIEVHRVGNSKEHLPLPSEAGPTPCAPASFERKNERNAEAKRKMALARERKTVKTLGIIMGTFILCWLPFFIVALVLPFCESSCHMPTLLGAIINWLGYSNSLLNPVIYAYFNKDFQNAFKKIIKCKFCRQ
How it was run: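 Cloned human 5-HT1A receptor stably expressed in HEK-293 cells; displacement of [3H]-8-OH-DPAT.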

[7] = biological target: D(2) dopamine receptor (Homo sapiens, UniProt P14416); assay: Displacement of [3H]-raclopride from recombinant human D2LR receptor expressed in HEK293 cells measured after 1 hr by microbeta counting method; assay type: cell-based; how it was run: as §3
Sequence of D(2) dopamine receptor (P14416 whole entry): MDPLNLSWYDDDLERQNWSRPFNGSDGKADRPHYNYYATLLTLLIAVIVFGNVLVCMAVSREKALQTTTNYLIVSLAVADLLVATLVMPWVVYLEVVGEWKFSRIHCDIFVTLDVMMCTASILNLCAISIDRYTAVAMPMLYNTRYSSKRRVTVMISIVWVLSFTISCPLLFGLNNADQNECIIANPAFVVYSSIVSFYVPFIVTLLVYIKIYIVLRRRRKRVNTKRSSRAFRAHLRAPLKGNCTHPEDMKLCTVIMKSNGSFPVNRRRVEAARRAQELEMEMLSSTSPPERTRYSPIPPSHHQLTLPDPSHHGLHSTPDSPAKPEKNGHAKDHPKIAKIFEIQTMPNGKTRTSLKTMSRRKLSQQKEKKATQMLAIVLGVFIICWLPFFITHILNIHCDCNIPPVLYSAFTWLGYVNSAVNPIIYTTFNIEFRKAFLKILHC

[8] = biological target: P-glycoprotein (ABCB1) (Homo sapiens, UniProt P08183); assay: Inhibition of recombinant human membrane bound Pgp assessed as basal ATP consumption at 100 uM after 40 mins by Pgp-Glo luminescence assay relative to control; parameters: scale not given: the % may be the effect or the level left; settings: read-out: Activity
Sequence of P-glycoprotein (ABCB1) (P08183 whole entry): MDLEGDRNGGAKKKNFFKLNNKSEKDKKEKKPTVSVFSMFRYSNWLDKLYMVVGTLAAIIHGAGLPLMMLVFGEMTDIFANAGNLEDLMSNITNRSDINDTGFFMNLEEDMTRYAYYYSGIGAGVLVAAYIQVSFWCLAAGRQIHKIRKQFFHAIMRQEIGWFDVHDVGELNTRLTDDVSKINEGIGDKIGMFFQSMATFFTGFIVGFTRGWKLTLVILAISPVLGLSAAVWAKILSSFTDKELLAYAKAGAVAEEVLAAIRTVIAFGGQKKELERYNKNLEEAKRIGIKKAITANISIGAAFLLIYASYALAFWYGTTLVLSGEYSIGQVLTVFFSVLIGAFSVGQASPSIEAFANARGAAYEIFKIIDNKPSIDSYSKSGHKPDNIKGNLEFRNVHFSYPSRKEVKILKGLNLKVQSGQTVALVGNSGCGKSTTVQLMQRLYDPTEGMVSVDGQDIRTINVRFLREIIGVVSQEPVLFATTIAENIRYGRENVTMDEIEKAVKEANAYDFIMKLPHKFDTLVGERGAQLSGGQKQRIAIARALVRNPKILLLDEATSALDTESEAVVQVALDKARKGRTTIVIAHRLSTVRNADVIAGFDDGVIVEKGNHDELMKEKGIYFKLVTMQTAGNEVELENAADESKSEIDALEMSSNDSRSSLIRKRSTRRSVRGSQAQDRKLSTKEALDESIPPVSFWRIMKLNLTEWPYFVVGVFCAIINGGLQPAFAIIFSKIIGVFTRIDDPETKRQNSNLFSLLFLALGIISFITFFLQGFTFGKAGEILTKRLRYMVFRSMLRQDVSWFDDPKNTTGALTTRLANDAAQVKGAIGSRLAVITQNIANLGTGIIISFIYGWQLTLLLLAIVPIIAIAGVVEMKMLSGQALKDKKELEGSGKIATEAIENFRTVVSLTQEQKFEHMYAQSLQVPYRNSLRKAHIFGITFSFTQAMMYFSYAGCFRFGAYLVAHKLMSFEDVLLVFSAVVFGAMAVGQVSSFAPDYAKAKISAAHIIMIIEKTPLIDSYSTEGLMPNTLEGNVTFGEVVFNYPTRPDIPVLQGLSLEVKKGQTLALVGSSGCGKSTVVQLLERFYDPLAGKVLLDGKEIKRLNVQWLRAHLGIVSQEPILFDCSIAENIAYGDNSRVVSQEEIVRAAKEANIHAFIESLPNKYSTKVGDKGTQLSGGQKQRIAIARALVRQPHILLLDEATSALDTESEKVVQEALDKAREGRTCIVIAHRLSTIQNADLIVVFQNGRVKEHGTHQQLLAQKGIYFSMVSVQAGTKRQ
How it was run: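 Pgp-Glo luminescence assay measuring Pgp ATP consumption. Compounds incubated with Pgp membranes at 100 μM for 40 min at 37 °C in triplicate. Na3VO4 (100 μM) used as reference inhibitor and verapamil (200 μM) as stimulator; basal activity taken as the vanadate-versus-untreated signal difference.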

[9] = biological target: Cytochrome P450 2D6 (Homo sapiens, UniProt P10635); assay: Inhibition of CYP2D6 (unknown origin) using beetle D-luciferin as substrate by CYP450-Glo assay; assay type: ADME
[10] = biological target: T2, 5-hydroxytryptamine receptor 2A (Homo sapiens, UniProt P28223); assay: Displacement of [3H]-ketanserin from recombinant human 5HT2A receptor expressed in CHOK1 cells measured after 1 hr by microbeta counting method; assay type: cell-based; how it was run: as §3
T2 sequence (P28223 whole entry): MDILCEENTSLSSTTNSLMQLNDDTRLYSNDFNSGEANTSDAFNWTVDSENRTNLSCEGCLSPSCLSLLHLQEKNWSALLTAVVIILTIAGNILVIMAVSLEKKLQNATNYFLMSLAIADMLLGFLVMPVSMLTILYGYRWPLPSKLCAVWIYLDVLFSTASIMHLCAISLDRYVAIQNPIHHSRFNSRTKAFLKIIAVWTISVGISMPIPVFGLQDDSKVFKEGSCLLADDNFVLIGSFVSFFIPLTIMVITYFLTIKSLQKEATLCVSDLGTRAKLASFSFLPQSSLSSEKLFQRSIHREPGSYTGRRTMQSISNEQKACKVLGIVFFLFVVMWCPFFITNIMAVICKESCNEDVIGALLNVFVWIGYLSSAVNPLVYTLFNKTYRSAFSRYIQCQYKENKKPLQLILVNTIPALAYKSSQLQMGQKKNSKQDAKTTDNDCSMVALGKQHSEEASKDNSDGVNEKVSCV

[11] = biological target: T3, 5-hydroxytryptamine receptor 6 (Homo sapiens, UniProt P50406); assay: Displacement of [3H]-LSD from recombinant human 5HT6 receptor expressed in HEK293 cells measured after 1 hr by microbeta counting method; assay type: cell-based; how it was run: as §3
T3 sequence (P50406 whole entry): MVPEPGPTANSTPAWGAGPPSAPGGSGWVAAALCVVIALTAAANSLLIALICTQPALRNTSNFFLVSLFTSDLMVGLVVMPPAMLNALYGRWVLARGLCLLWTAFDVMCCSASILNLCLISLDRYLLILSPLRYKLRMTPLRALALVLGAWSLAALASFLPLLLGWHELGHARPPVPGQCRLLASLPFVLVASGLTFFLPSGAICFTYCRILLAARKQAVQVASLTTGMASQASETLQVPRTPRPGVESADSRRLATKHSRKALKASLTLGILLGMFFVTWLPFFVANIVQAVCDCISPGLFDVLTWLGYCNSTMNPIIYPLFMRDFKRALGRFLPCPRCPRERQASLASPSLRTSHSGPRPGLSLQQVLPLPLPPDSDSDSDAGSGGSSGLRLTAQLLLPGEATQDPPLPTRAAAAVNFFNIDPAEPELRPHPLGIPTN

[12] = Drug metabolism in mouse liver microsomes measured after 120 mins in presence of NADPH generating system by UPLC analysis; assay type: ADME, Microsome; settings: read-out: Drug metabolism; how it was run: as §1
[13] = Drug metabolism in rat liver microsomes measured after 120 mins in presence of NADPH generating system by UPLC analysis; assay type: ADME, Microsome; settings: for metabolised at 2 h: liver microsomes, read-out: Drug metabolism; how it was run: as §1
[14] = biological target: Cytochrome P450 3A4 (Homo sapiens, UniProt P08684); assay: Inhibition of CYP3A4 (unknown origin) using beetle D-luciferin as substrate by CYP450-Glo assay; assay type: ADME
Sequence of Cytochrome P450 3A4 (P08684 whole entry): as the sequence (P08684 whole entry, canonical isoform) above

[15] = biological target: CYP2D6 (Homo sapiens, UniProt P10635); assay: Inhibition of CYP2D6 (unknown origin) assessed as residual activity at 10 uM using beetle D-luciferin as substrate by CYP450-Glo assay relative to control; assay type: ADME; settings: CYP2D6 enzyme (unknown origin), probe beetle D-luciferin, read-out: Activity; how it was run: as §2
Sequence of CYP2D6 (P10635 whole entry): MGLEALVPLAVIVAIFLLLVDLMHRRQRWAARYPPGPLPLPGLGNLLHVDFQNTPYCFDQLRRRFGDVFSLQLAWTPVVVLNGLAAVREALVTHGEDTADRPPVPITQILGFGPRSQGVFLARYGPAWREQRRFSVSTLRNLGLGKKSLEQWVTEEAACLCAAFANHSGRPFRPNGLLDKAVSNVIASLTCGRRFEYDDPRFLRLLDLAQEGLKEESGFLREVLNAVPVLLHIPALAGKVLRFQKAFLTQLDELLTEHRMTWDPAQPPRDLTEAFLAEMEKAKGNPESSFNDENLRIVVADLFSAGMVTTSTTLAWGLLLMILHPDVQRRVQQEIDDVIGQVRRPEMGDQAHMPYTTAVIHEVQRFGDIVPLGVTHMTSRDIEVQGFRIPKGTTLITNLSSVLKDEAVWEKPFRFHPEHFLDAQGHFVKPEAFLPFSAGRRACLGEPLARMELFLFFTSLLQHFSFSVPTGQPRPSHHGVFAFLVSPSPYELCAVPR

[16] = Mutagenicity in Salmonella typhimurium TA100 assessed as revertant colonies at 10 uM by Ames test; assay type: toxicity; settings: salmonella enterica subsp. enterica serovar typhimurium
How it was run: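 Ames microplate fluctuation assay with S. typhimurium TA100 in 384-well format, run in triplicate. Medium control baseline defined as mean revertants in growth medium + 1% DMSO plus one SD. Positive wells counted; a 2-fold increase over baseline flagged as a mutagen alert.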

[17] = biological target: T3, 5-hydroxytryptamine receptor 6; assay: Displacement of [3H]LSD from human recombinant 5-HT6 receptor expressed in cell membrane after 1.5 hrs by scintillation counting analysis; assay type: cell membranes
How it was run: (§4)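 Cloned human 5-HT6 receptor stably expressed in HEK-293 cells; displacement of [3H]-LSD.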

[18] = biological target: 5-hydroxytryptamine receptor 5A (Homo sapiens, UniProt P47898); assay: Displacement of [3H]LSD from human recombinant 5-HT5A receptor expressed in cell membrane after 1.5 hrs by scintillation counting analysis; assay type: cell membranes
Sequence of 5-hydroxytryptamine receptor 5A (P47898 whole entry): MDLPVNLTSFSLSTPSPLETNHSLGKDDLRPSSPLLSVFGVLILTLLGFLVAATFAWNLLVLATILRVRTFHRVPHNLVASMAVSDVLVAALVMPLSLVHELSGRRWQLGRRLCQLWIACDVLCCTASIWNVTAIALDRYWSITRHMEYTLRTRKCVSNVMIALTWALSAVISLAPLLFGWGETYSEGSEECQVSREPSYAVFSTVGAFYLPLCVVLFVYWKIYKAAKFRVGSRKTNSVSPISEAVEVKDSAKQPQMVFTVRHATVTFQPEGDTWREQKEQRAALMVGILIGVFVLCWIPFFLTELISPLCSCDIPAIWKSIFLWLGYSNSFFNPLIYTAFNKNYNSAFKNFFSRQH

[19] = biological target: T2, 5-hydroxytryptamine receptor 2A; assay: Displacement of [3H]ketanserin from recombinant human 5-HT2A receptor expressed in cell membrane after 1.5 hrs by scintillation counting analysis; assay type: cell membranes
How it was run: (§5)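 Cloned human 5-HT2A receptor stably expressed in CHO cells; displacement of [3H]-ketanserin.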

[20] = tested on: HEK293; assay: Cytotoxicity against HEK293 cells assessed as reduction in cell viability at 1 uM after 72 hrs by MTS assay relative to control; settings: human, hek293, 72 h
[21] = biological target: T2, 5-hydroxytryptamine receptor 2A; assay: Displacement of [3H]ketanserin from recombinant human 5-HT2A receptor after 60 mins by scintillation counting analysis; how it was run: as §5
[22] = biological target: T3, 5-hydroxytryptamine receptor 6; assay: Displacement of [3H]LSD from human recombinant 5-HT6 receptor after 120 mins by scintillation counting analysis; how it was run: as §4
[23] = biological target: T1, 5-hydroxytryptamine receptor 1A; assay: Displacement of [3H]8-OH-DPAT from recombinant human 5-HT1A receptor after 60 mins by scintillation counting analysis
How it was run: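 Radioligand displacement at cloned human 5-HT1A receptor stably expressed in HEK-293 cells, with [3H]-8-OH-DPAT as the radioligand.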

[24] = Permeability of the compound by PAMPA; assay type: ADME; settings: read-out: permeability
How it was run: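 Passive permeability measured on a pre-coated PAMPA plate system. Concentrations were quantified against calibration curves made by capillary electrophoresis with diode-array detection. The permeability coefficient Pe is reported in 10^-6 cm s^-1 as mean ± SD of triplicates.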

[25] = Retention time of the compound in rat liver microsomes in presence of NADPH generating system by UPLC analysis; assay type: ADME, Microsome
How it was run: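 Incubated with rat liver microsomes plus an NADPH regeneration system for 120 min at 37 °C. Reaction mixtures were analysed by UPLC to detect metabolites and their retention times.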

[26] = Retention time of the compound in mouse liver microsomes in presence of NADPH generating system by UPLC analysis; assay type: ADME, Microsome; how it was run: as §1
[27] = Toxicity in albino Swiss mouse assessed as effect on body temperature at 1 to 15 mg/kg; assay type: organism-based; settings: in vivo
How it was run: (§6)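 Albino Swiss mice housed singly 24 h before test, dosed 1, 5 or 15 mg kg-1 60 min before test. Rectal temperature read to 0.1 °C at t = 0 (T1) and +15 min (T2) after transfer to a new cage. SIH taken as T2 − T1; T1 compared with vehicle for basal temperature effect. Groups of 8–10; one-way ANOVA with Dunnett's test.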

[28] = tested on: Mus musculus; assay: Anxiolytic-like activity in albino Swiss mouse assessed as reduction in stress-induced hyperthermia by measuring reduction in body temperature at 15 mg/kg administered 60 mins prior to testing measured for 15 mins; assay type: functional, organism-based; how it was run: as §6
[29] = Hepatotoxicity against human HepG2 cells assessed as ATP level at 100 uM after 3 hrs by CellTiter-Glo luminescent cell viability assay relative to control; assay type: toxicity, cell-based; settings: read-out: Activity
How it was run: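 HepG2 cells exposed 3 h at 1, 10 and 100 μM. […] Run in quadruplicate; result given as % of control.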

[30] = tested on: Mus musculus; assay: Reversal of MK-801-induced cognitive impairment in mouse assessed increase in novel object recognition at 1 mg/kg treated for 60 mins followed by MK-801 addition 30 mins prior to testing by novel object recognition test; assay type: functional, organism-based
How it was run: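 Mice adapted to an open field for 10 min. Next day: MK-801 0.3 mg kg-1 i.p. given 30 min before training, with the test compound given 60 min before MK-801. Training (T1) used two identical objects; in the retention trial 1 h later one object was replaced by a novel one. Exploration of each object was scored over 5 min. Means ± SEM.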

Compound: Cn1cncc1-c1c[nH]c2ccc(C(N)=O)cc12
- Drug metabolism [1]: Metabolite_Notdetected
- Ratio Ki [2]: 37
- activity at 10 µM [3]: 29.4%
- activity at 25 µM [4]: 37.2%
- Ki [5]: 6 nM
- Ki [6]: 0.22 µM
- Ki [7]: 5.56 µM
- activity at 40 min, 100 µM [8]: 60%
- IC50 [9]: 27.6 µM
- Ki [10]: > 10 µM
- Ki [11]: 6.91 µM
- metabolised at 2 h [12]: 9%
- Drug metabolism ([13]; microsomes, 2 h): Metabolite_Notdetected
- IC50 [14]: 3530 nM
- activity at 10 µM [15]: 55%
- Activity [16]: 12.3

Compound: c1ccc(-c2ccccc2N2CCNCC2)cc1
- Ki [17]: 596 nM
- Ki [18]: 76 nM
- Ki [19]: 1190 nM

Compound: N#CC(C#N)=NNc1cccc(Cl)c1 [CARBONYL CYANIDE M-CHLOROPHENYLHYDRAZONE]
- Activity [20]: 40%

Compound: Cc1nn(C)c(C)c1-c1cccc(CCN(C)C)c1
- Ki [21]: > 1000 nM
- Ki [22]: > 1000 nM
- Ki [23]: 700 nM

Compound: NCCc1c[nH]c2ccc(C(N)=O)cc12
- metabolised at 2 h ([1]; liver microsomes, read-out: Drug metabolism): 26%
- activity at 10 µM [3]: 95.7%
- activity at 25 µM [4]: 78.7%
- Papp [24]: 3.54 ×10⁻⁶ cm/s
- Retention_time [25]: 1.62 min
- activity at 40 min, 100 µM [8]: 26.3%
- metabolised at 2 h [12]: 2%
- metabolised at 2 h [13]: 20%
- activity at 10 µM [15]: 108%
- Activity [16]: 4

Compound: N#Cc1ccc(CNC(=O)CCCCCN2CCN(c3ccccc3-c3ccccc3)CC2)cc1
- Ki [18]: 178 nM
- Ki [19]: 626 nM

Compound: CCn1cncc1-c1c[nH]c2ccc(S(N)(=O)=O)cc12
- Ki [5]: 6420 nM
- Ki [6]: > 10 µM
- Ki [7]: > 10 µM
- Ki [10]: > 10 µM
- Ki [11]: 7.27 µM

Compound: CCn1cncc1-c1c[nH]c2ccc(I)cc12
- Ki [7]: 4.85 µM
- Ki [10]: > 10 µM
- Ki [11]: 1.67 µM

Compound: CCn1cncc1-c1c[nH]c2ccc(C(=O)OC)cc12
- Ki [5]: 161 nM
- Ki [6]: > 10 µM
- Ki [7]: > 10 µM
- Ki [10]: > 10 µM
- Ki [11]: 6.06 µM

Compound: CCn1cncc1-c1c[nH]c2ccc(C(N)=O)cc12
- Drug metabolism [1]: Metabolite_Notdetected
- Retention_time [26]: 1.6 min
- Ratio Ki [2]: 25
- Activity [27]: Non-Toxic
- activity at 10 µM [3]: 2.9%
- activity at 25 µM [4]: 104%
- Papp [24]: 2.78 ×10⁻⁶ cm/s
- Ki [7]: > 10 µM
- Activity [28]: Active
- activity at 40 min, 100 µM [8]: 19.3%
- viability at 3 h, 100 µM [29]: 102%
- Activity [30]: Active
- IC50 [9]: 7.47 µM
- Ki [10]: > 10 µM
- Ki [11]: > 10 µM
- metabolised at 2 h [12]: 14%
- metabolised at 2 h [13]: 7%
- IC50 [14]: 310 nM
- activity at 10 µM [15]: 43.4%
- Activity [16]: 5.6
